# Experimental data taken from ChEMBL document CHEMBL4622830, “Substituted pteridinones as p90 ribosomal S6 protein kinase (RSK) inhibitors: A structure-activity study” (Bioorg Med Chem, 2020).
# Active and inactive are the calls of the source. The calls are words filed in the database; no cut-off is given here.
# What was measured:
# MOLM-13 [1] = test: Antiproliferative activity against human MOLM13 assessed as reduction in cell viability incubated for 72 hrs by CellTiter-Glo assay; type: functional, cell-based; conditions: MOLM-13, 72 h
# Outline: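 CellTiter-Glo viability in MOLM-13 cells seeded at 30,000 per well, treated across 60 µM to 247 nM at 37°C for up to 72 h. Plates equilibrated 30 min at RT, reagent added, shaken 2 min, luminescence read after 10 min. Final DMSO ≤0.5%; n = 3.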
# MOLM-13 [2] = test: Antiproliferative activity against human MOLM13 assessed as reduction in cell viability incubated for 72 hrs by CellTox green assay; type: functional, cell-based; conditions: MOLM-13, 72 h
# [3] = target: T1, Ribosomal protein S6 kinase alpha-3 (Homo sapiens, UniProt P51812); test: Inhibition of full length human GST-tagged RSK2 using Ulight-rpS6 as substrate incubated for 1 hr in presence of ATP by TR FRET assay
# MOLM-13 [4] = test: Antiproliferative activity against human MOLM13 assessed as reduction in cell viability incubated for 72 hrs by MTS assay; type: functional, cell-based; conditions: MOLM-13, 72 h
# [5] = target: T1, Ribosomal protein S6 kinase alpha-3; test: Inhibition of full length human GST-tagged RSK2 using Ulight-rpS6 as substrate at 10 uM incubated for 1 hr in presence of ATP by TR FRET assay
# Outline: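 Recombinant RSK2 at 500 pM final with 250 nM ULight-rpS6 (Ser235/236) substrate and 3 μM ATP, in 50 mM HEPES pH 7.5, 10 mM MgCl2, 1 mM EGTA, 2 mM DTT, 0.01% Tween 20. DMSO ≤0.5%. Ran 1 h at room temperature, stopped with 10 mM EDTA. Eu anti-phospho antibody (2 nM) TR-FRET, 665/615 nm ratio read.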
# [6] = target: Ribosomal protein S6 kinase alpha-1 (Homo sapiens, UniProt Q15418); test: Inhibition of RSK1 (unknown origin)
# HEK293 = test: Cytotoxicity in HEK293 cells assessed as reduction in cell viability; type: cell-based; conditions: human
# [7] = target: T1, Ribosomal protein S6 kinase alpha-3; test: Inhibition of RSK2 (unknown origin)
# MOLM-13 [8] = test: Antiproliferative activity against human MOLM13 assessed as reduction in cell viability at 60 uM incubated for 72 hrs by MTS assay; type: functional; conditions: MOLM-13, 72 h, read-out: GI
# [9] = target: Ribosomal protein S6 kinase alpha-2 (Homo sapiens, UniProt Q15349); test: Inhibition of RSK3 (unknown origin)
# MOLM-13 [10] = test: Antiproliferative activity against human MOLM13 assessed as reduction in cell viability at 0.25 to 60 uM incubated for 24 hrs by CellTox green assay; type: functional, cell-based
# Outline: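 Cytotoxicity read by CellTox Green: MOLM-13 cells, 60,000 per well, in medium with CellTox Green dye at 1:500, treated over 60 μM to 247 nM at 37°C. Fluorescence (ex 485/em 520 nm) read at 0, 24, 48 and 72 h.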
# MOLM-13 [11] = test: Antiproliferative activity against human MOLM13 assessed as reduction in cell viability at 0.25 to 60 uM incubated for 24 hrs by CellTiter-Glo assay; type: functional, cell-based
# Outline: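 MOLM-13 cells, 30,000 per well in medium, treated over 60 μM to 247 nM and held at 37°C for 24 to 72 h. Plates equilibrated 30 min at RT, CellTiter-Glo reagent added, shaken 2 min, luminescence read after 10 min at rt. n = 3.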
# MOLM-13 [12] = test: Antiproliferative activity against human MOLM13 assessed as reduction in cell viability at 0.25 to 60 uM incubated for 24 hrs by MTS assay; type: functional, cell-based
# Outline: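 MOLM-13 cells, 60,000 per well, given compound over 60 μM to 247 nM, incubated at 37°C for 24 to 72 h. CellTiter 96 AQueous One (MTS) reagent added for 3 h, formazan absorbance read at 490 nm. EC50 or percentage values derived.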
# [13] = target: Bromodomain-containing protein 4 (Homo sapiens, UniProt O60885); test: Binding affinity to BRD4 bromodomain 1 (unknown origin) by ITC assay
# T1 sequence (P51812 whole entry): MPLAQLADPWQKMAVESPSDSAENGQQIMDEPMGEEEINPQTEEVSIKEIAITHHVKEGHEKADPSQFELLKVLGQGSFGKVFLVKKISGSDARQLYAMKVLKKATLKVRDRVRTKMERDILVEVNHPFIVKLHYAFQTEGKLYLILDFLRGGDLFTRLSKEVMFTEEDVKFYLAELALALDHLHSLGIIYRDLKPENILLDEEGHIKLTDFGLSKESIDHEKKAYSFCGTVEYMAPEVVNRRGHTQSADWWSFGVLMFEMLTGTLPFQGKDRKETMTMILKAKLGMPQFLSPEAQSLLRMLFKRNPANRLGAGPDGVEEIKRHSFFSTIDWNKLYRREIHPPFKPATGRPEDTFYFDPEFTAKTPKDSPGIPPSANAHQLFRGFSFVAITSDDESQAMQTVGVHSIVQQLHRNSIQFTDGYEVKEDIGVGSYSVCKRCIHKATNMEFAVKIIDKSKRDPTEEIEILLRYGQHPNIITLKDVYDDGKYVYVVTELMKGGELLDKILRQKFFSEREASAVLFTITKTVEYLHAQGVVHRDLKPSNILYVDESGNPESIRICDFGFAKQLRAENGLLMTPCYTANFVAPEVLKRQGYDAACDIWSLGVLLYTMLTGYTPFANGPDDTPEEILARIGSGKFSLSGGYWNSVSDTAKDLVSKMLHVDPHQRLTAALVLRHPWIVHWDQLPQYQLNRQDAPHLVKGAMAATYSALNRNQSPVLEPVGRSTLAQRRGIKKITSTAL
# Chain of Ribosomal protein S6 kinase alpha-1 (Q15418 whole entry): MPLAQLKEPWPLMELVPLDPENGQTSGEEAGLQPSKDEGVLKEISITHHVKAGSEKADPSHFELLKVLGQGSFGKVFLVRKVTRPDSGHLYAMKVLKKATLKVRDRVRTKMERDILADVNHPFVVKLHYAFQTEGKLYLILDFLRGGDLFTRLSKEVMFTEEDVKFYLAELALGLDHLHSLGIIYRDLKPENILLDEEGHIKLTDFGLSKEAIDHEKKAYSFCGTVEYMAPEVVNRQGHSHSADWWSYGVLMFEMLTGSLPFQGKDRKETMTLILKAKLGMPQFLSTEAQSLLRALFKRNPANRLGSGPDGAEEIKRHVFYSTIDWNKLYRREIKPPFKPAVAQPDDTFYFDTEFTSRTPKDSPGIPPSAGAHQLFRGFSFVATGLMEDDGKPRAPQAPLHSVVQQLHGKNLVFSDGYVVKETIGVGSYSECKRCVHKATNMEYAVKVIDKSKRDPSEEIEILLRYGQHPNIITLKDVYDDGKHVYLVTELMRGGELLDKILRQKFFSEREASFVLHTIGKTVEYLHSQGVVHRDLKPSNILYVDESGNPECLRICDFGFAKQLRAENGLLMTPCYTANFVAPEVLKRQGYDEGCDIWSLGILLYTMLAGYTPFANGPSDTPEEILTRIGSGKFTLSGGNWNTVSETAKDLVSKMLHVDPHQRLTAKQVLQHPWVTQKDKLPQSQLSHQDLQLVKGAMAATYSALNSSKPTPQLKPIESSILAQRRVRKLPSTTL
# Chain of Ribosomal protein S6 kinase alpha-2 (Q15349 whole entry): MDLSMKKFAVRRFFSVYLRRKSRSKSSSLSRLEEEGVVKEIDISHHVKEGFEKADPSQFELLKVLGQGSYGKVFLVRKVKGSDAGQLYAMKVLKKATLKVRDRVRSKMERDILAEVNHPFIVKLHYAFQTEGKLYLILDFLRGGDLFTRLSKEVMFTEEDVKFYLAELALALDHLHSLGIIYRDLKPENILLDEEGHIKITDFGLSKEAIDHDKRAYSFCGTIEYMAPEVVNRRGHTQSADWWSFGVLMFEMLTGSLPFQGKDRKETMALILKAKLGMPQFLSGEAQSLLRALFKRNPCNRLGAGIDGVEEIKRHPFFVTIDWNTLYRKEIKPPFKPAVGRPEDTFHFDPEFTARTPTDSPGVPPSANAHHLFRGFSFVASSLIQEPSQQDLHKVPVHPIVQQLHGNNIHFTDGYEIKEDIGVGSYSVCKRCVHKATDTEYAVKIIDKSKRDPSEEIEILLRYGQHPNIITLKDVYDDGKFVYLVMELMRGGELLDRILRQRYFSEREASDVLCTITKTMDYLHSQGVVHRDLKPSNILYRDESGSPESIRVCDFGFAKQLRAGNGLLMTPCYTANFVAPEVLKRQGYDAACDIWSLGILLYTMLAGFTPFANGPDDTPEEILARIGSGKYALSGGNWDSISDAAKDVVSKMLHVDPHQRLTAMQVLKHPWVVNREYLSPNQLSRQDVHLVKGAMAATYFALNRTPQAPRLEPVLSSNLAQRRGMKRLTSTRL
Compound,EC50 (MOLM-13 [1]) [nM],EC50 (MOLM-13 [2]) [nM],IC50 [3] [nM],inhibition [5] [%],further results
CC(C)CCN1CC(=O)Nc2cnc(Nc3ccc(O)c(F)c3)nc21,2230,4640,38.3,–,EC50 (MOLM-13 [4]): 4390 nM
Nc1cnc(Nc2cc(F)c(O)c(F)c2)nc1N,–,–,–,38,–
Oc1c(F)cc(-c2cnccc2-c2ccc(N3CCOCC3)cc2)cc1F,19100,23400,–,–,IC50 [6]: 6 nM; Activity (HEK293): Toxic; IC50 [7]: 5 nM; inhibition of growth at 60 µM (MOLM-13 [8]): 79%; IC50 [9]: 4 nM
Oc1c(F)cc(Nc2ncccn2)cc1F,–,–,–,45,–
CC(C)CCN1c2nc(Nc3cc(F)cc(F)c3)ncc2N(C)C(=O)C1C (configuration not stated),–,–,–,71,–
CC(C)CCN1c2nc(Nc3ccc(O)cc3)ncc2N(C)C(=O)C1C (configuration not stated),–,–,54.8,–,–
COc1c(F)cc(Nc2ncc3c(n2)N(CCC(C)C)C(C)C(=O)N3C)cc1F (configuration not stated),–,–,–,43,–
CC(C)CCN1CC(=O)Nc2cnc(Nc3cc(F)c(O)c(F)c3)nc21,6200,6850,23.4,–,EC50 (MOLM-13 [4]): 6820 nM
CC(C)CCN1c2nc(Nc3cc(F)c(O)c(F)c3)ncc2NC(=O)C1C (configuration not stated),17400,18100,18.2,–,Activity (HEK293): Toxic; inhibition of growth at 60 µM (MOLM-13 [8]): 56%
CC(C)CCN1c2nc(Nc3ccc(O)c(Cl)c3)ncc2N(C)C(=O)C1C (configuration not stated),–,–,71.5,–,–
CC(C)CCN1CC(=O)N(C)c2cnc(Nc3cc(F)c(O)c(F)c3)nc21,1670,4540,17.6,–,EC50 (MOLM-13 [4]): 2710 nM
CC(C)CCN1CC(=O)N(C)c2cnc(Nc3ccc(O)c(F)c3)nc21,–,–,24.7,–,–
CC1Nc2nc(Nc3cc(F)c(O)c(F)c3)ncc2NC1=O (configuration not stated),–,–,–,83,–
CC(C)CCN1c2nc(Nc3cc(Br)c(O)c(Br)c3)ncc2N(C)C(=O)C1C (configuration not stated),–,–,–,78,–
CN1CCN(c2ccc(-c3ccncc3-c3cc(F)c(O)c(F)c3)cc2)CC1,9710,22000,–,–,Activity (HEK293): Toxic; inhibition of growth at 60 µM (MOLM-13 [8]): 75%
CC(C)CCN1c2nc(Nc3ccc(CO)cc3)ncc2N(C)C(=O)C1C (configuration not stated),–,–,739,–,–
CC(C)CCN1c2nc(Nc3ccc(O)c(Br)c3)ncc2N(C)C(=O)C1C (configuration not stated),–,–,141,–,–
CC(C)CCN1c2nc(Nc3cc(Cl)c(O)c(Cl)c3)ncc2N(C)C(=O)C1C (configuration not stated),–,–,–,83,–
Nc1nc(Nc2cc(F)c(O)c(F)c2)ncc1[N+](=O)[O-],–,–,–,72,–
CC(C)CCN1c2nc(Nc3cc(F)c(O)c(F)c3)ncc2N(C)C(=O)C1C (configuration not stated),1890,3410,–,–,Activity (MOLM-13 [10]): Active; Activity (MOLM-13 [11]): Active; Activity (MOLM-13 [12]): Active; Kd [13]: 3500 nM; EC50 (MOLM-13 [4]): 2800 nM
CC(C)CCN1c2nc(Nc3ccc(O)c(F)c3)ncc2N(C)C(=O)C1C (configuration not stated),870,3160,25.4,–,EC50 (MOLM-13 [4]): 1690 nM
